Measured values taken from the RNAGym collection of RNA variant scans (doi:10.1126/science.aae0568).
Fewer inactive variants are shown than the library holds.

B1: tRNA (parent)
chain: GUUCCGUUGGCGUAAUGGUAACGCGUCUCCCUCCUAAGGAGAAGACUGCGGGUUCGAGUCCCGUACGGAACG

Variants of: B1
Assay: yeast fitness relative to wild type (ratio to wild type); higher = fitter; tRNA-Arg(CCU), competitive growth, 37 C, YPD
Procedure, shortened: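 Gene amplicons from the start population and from each of six end populations were read by 100-nucleotide paired-end sequencing. Those end populations came from pooled Saccharomyces cerevisiae strains carrying tRNA-Arg(CCU) gene variants at the native locus, competed in YPD at 37°C for 24 hours. Fitness relative to wild type was worked out from changes in genotype frequencies. Genotypes needed ≥ 100 starting reads, and estimates < 0.5 were set to 0.5.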
For C4U C11U G25C G41A G58C, the yeast fitness was no more than 0.5. In the case of A36G A42G C46G, the yeast fitness is reported as 0.698. G25A G41A A43U showed a yeast fitness of no more than 0.5. U7A A20G G23A A40G U47C A70C gave a yeast fitness of no more than 0.5. C11G A14G G48A C55U A65C showed a yeast fitness of 0.759. With U2G C4U A40C the yeast fitness was 0.627. For U3C G12C A37U G51A C62U, the yeast fitness was 0.607. For A14C C22U C55U C61G C62G, the yeast fitness was no more than 0.5. U2A C4G A14U C60A gave a yeast fitness of no more than 0.5. Variant U32C C62A has a yeast fitness of 0.727. In the case of G18A C34U A43C U53G, the yeast fitness is reported as no more than 0.5. With A43U U47C the yeast fitness was 0.899. With U3C U16A C30U A40C the yeast fitness was no more than 0.5. Variant U3G A43C G48A A70C has a yeast fitness of 0.617. G10C C24U U64C showed a yeast fitness of no more than 0.5. Variant U3A G6C C55U G63A has a yeast fitness of no more than 0.5. Work on U2A U28A C55G A70G yielded a yeast fitness of no more than 0.5. C11U U13G U19A C22G G25A gave a yeast fitness of 0.604. For A20G U32A C34G A43G G50C U64A, the yeast fitness was no more than 0.5. C29A C61G G67C G68A gave a yeast fitness of no more than 0.5. With G6C G17A A37G C60G A70U the yeast fitness was no more than 0.5. Variant G9A C11G U13G G23C G25A C34U U59C C66U has a yeast fitness of no more than 0.5. With U2G C27U C46U G63A the yeast fitness was 0.811. Work on A21C A43U C49U G68A yielded a yeast fitness of no more than 0.5. A21C G38C G44C gave a yeast fitness of 0.544. A14G U19G G48C U54G A65C showed a yeast fitness of no more than 0.5. In the case of A21G C34G G63A G67C, the yeast fitness is reported as no more than 0.5. C34U A40G showed a yeast fitness of 0.729. A45C G50C G51C C55U G67C showed a yeast fitness of no more than 0.5. With U3G U53C A57G C66U A69U the yeast fitness was no more than 0.5. U32G U35A A65U gave a yeast fitness of no more than 0.5. Work on C33G A36U G44A U59C yielded a yeast fitness of 0.611. C31G U59C showed a yeast fitness of 0.871. In the case of U32A A36G G39C G50A U64C, the yeast fitness is reported as no more than 0.5. G6C U8A C22U C61G showed a yeast fitness of 0.501. Variant G39C C55G has a yeast fitness of no more than 0.5. A20U G38C C61G A69G showed a yeast fitness of no more than 0.5. For G41C C55U G67C, the yeast fitness was no more than 0.5. U8C G44A G48A C49A U59A showed a yeast fitness of 0.524. For C24G C30G C31U U35A A36U G44A, the yeast fitness was 0.695. C5A U8C G52A G58C showed a yeast fitness of no more than 0.5. In the case of C4U C24G A42C, the yeast fitness is reported as no more than 0.5. For C31G A36C A42G G52A, the yeast fitness was no more than 0.5. G18C C27G gave a yeast fitness of 0.61. For A14G G48A, the yeast fitness was 0.868. In the case of C24U C62G U64G, the yeast fitness is reported as no more than 0.5. With C33G C34U G68A the yeast fitness was 0.582. U13A A37G G41C showed a yeast fitness of no more than 0.5. Work on C27A C33A C46A G63C yielded a yeast fitness of no more than 0.5. With C5G G10A C11G U16G C33G U47A C60A the yeast fitness was no more than 0.5. A40C G67C showed a yeast fitness of 0.907. C30A C49A A57U A70G showed a yeast fitness of 0.509. For C29A C31U A42C, the yeast fitness was 0.576. U13G A14U U16A G17U G67C showed a yeast fitness of no more than 0.5. A21G C61A showed a yeast fitness of 0.645. In the case of C4G U35A A36U, the yeast fitness is reported as no more than 0.5. In the case of U13A A40C A70U, the yeast fitness is reported as no more than 0.5. For G6C U35A, the yeast fitness was 0.876. For C29A C55G A65G, the yeast fitness was 0.57. With G12C U13A G18C U32A G52A the yeast fitness was no more than 0.5. With C33A A37U A57C the yeast fitness was no more than 0.5. C30A C55G showed a yeast fitness of 0.596. In the case of U3A A20U, the yeast fitness is reported as 0.834. In the case of U7G C27G U28G G52C G58C A65U A70C, the yeast fitness is reported as no more than 0.5. For C29A A36C G58A, the yeast fitness was no more than 0.5. Work on C34U C61G C66U yielded a yeast fitness of 0.595. With U7C A20U the yeast fitness was 0.722. Work on C24U U59A C62A yielded a yeast fitness of no more than 0.5. C11U C61A C62U G63C A70U showed a yeast fitness of no more than 0.5. C24A C27A U28A A70U gave a yeast fitness of no more than 0.5. For U16A A42G C49G, the yeast fitness was 0.542. Variant A40C A42U G56A C66G has a yeast fitness of no more than 0.5. Work on A37U A42G A69C yielded a yeast fitness of no more than 0.5. A40G G52A A65U gave a yeast fitness of no more than 0.5. C5U A20U C24U C27U A45G showed a yeast fitness of no more than 0.5. Variant C31G C46G C61G has a yeast fitness of no more than 0.5. Variant C4U G48C C55G A69U has a yeast fitness of no more than 0.5. U2A C31A G48A gave a yeast fitness of 0.619. U2C C5A C46U showed a yeast fitness of 0.591. Variant C4G C27A G48A has a yeast fitness of 0.571. With C34G G39A G50C the yeast fitness was no more than 0.5. C4A A20C U47A showed a yeast fitness of no more than 0.5. U16G C24U showed a yeast fitness of 0.822. In the case of C49U U54C C55G, the yeast fitness is reported as 0.548. Variant C4A G17C U19C A21U C33G has a yeast fitness of no more than 0.5. In the case of G6A C27U C31G A43C C49G G52C U59A, the yeast fitness is reported as no more than 0.5. G10A A37C gave a yeast fitness of 0.741. With C61U the yeast fitness was 1.01. A20U A42C G56A showed a yeast fitness of no more than 0.5. For G12A C27G, the yeast fitness was 0.71. In the case of C11U A15C C29U A37G, the yeast fitness is reported as 0.535. Work on C11U G38A C60G yielded a yeast fitness of no more than 0.5. U7A C49G G50C C62U showed a yeast fitness of no more than 0.5. With C29U C31G A37C G50A the yeast fitness was no more than 0.5. Work on C34U C66U A69U yielded a yeast fitness of no more than 0.5. A37G C55G C66G gave a yeast fitness of no more than 0.5. For C5U U13G C22A C29U C31A U59A C62U, the yeast fitness was no more than 0.5. With A15U A42U C49G C60A the yeast fitness was no more than 0.5. Work on U13G C33U yielded a yeast fitness of 0.671. Work on U2G A14C C27U U35A A57G C66U yielded a yeast fitness of no more than 0.5. Variant U2A A20C C55U has a yeast fitness of 0.582. G23C C27G C61U C66U showed a yeast fitness of no more than 0.5. C27U G44C C62U showed a yeast fitness of 0.733. In the case of C5U C11U C46U, the yeast fitness is reported as 0.752. C34G A65G showed a yeast fitness of 0.765. C5A C62U C66G gave a yeast fitness of no more than 0.5. Work on C24G U26A C31U A45C A69U yielded a yeast fitness of no more than 0.5. For G10U U32A G38C U64C, the yeast fitness was no more than 0.5. Variant C30G C31U A57G U59A has a yeast fitness of no more than 0.5. In the case of C11U A36G U53C, the yeast fitness is reported as 0.538. U26G G44C G58A G68C gave a yeast fitness of 0.529. U2G C33G G39C A65C showed a yeast fitness of no more than 0.5. With U2A C30G A37U U53A C55U A57U the yeast fitness was 0.574. A21C A69C A70U showed a yeast fitness of 0.686. In the case of U7C C46U, the yeast fitness is reported as 0.884. For U3A C4U G44C, the yeast fitness was 0.638. Variant U2A A21C C29U G52C has a yeast fitness of no more than 0.5. For A45C C49U, the yeast fitness was 0.978. With C5G C24U C61A A70C the yeast fitness was no more than 0.5. With C4G C5U U26A C34A the yeast fitness was no more than 0.5. Variant C24U U35A has a yeast fitness of 0.806. With A15G U26A G41A U64A A70C the yeast fitness was no more than 0.5. With A21C G39A C49A the yeast fitness was no more than 0.5. Variant U3A U7A A15C C55G has a yeast fitness of no more than 0.5. In the case of C5A A40G, the yeast fitness is reported as 0.713. For A20C G52C C61G, the yeast fitness was no more than 0.5. With A20C G23A A70U the yeast fitness was 0.551. For C11U U19A C60G G68A, the yeast fitness was no more than 0.5. G17C C24G C46G U59C gave a yeast fitness of no more than 0.5. With U2A G18A C24A U28A U32C C60A the yeast fitness was no more than 0.5. Variant G10C C11G C24G has a yeast fitness of 0.577. G10C C24G C55A showed a yeast fitness of no more than 0.5. For C29U G67A A70U, the yeast fitness was 0.52. U2A A21U showed a yeast fitness of 0.686. For U2A C31G C49U G51A G63A, the yeast fitness was no more than 0.5. In the case of A21G U26C C27G G48C, the yeast fitness is reported as no more than 0.5. For C11U G18C, the yeast fitness was 0.728. In the case of G6A G50A, the yeast fitness is reported as 0.841. Work on C29G C30G A57U A70G yielded a yeast fitness of 0.503. In the case of C27A A45G G68C, the yeast fitness is reported as no more than 0.5. Work on U3G C27A A65U yielded a yeast fitness of no more than 0.5. U3G C4U A15G C24G C55U showed a yeast fitness of no more than 0.5. Work on G18C A20U C31U G48A C55U G68U yielded a yeast fitness of 0.586. Variant A36U G38A A40G has a yeast fitness of no more than 0.5. A14U U16A C27G A40U C49G A65U gave a yeast fitness of no more than 0.5. G18A C34A C60A showed a yeast fitness of no more than 0.5. Work on U59C G68C yielded a yeast fitness of 0.765. G10A U13G C27U C46G G67A showed a yeast fitness of no more than 0.5. Work on C30A C34A A43C C62U yielded a yeast fitness of no more than 0.5. Work on A40U U59G yielded a yeast fitness of 0.815. C31U C60G G67A showed a yeast fitness of no more than 0.5. C4G A69U showed a yeast fitness of 0.775. For U26C G50C, the yeast fitness was 0.732. G12A C24A A36U C61U G67U gave a yeast fitness of 0.69. Work on U2C A37G yielded a yeast fitness of 0.67. In the case of C5G A14C A37G C62G, the yeast fitness is reported as 0.561. Variant C4G A14G A69U has a yeast fitness of 0.52. U19C G25A A45G C62U gave a yeast fitness of 0.702. C22U C30G U54C C62G A65U gave a yeast fitness of no more than 0.5. With U7G G10A C27U G68A the yeast fitness was no more than 0.5. G6A C30U G67A gave a yeast fitness of 0.586. In the case of G17C A45C G48A U59A A70C, the yeast fitness is reported as no more than 0.5. With C29A A40G C55U the yeast fitness was no more than 0.5. Work on U19C A37U yielded a yeast fitness of 1.08. C11U A37U C49G gave a yeast fitness of no more than 0.5. G25A C60G showed a yeast fitness of 0.718. C22A C33G A43C A69C showed a yeast fitness of no more than 0.5.
